Consider seven compounds from PMC9673116 (Poultry Science, 2022).

Usually Vd/F stands for the volume of distribution divided by bioavailability. Usually half-life stands for the time in which the quantity being followed falls by half. A high value points to slow loss.

One data set deals with chicken BCRP. Conditions: ref Zhang et al., 2018; cited from earlier work.
The conditions of data set [1]: Arbor Acres broilers, ref Liu et al., 2018; cited from earlier work.
Data set [2] can be described thus: Pharmacokinetic study of orally administered florfenicol in chicken. The class given is in vivo. Conditions: female, HY-Line Brown, plasma, po, 20 mg/kg.
A further data set concerns BCRP. Put plainly: Mitoxantrone accumulation assay. The class given is cell-based, chicken. Summed up:
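Hepatocytes isolated from livers of 14-day-old Arbor Acres broiler embryos, grown in M199 with transferrin, penicillin and streptomycin (37°C, 5% CO2). Exposed 24 h to CXR agonist alone or with BCRP inhibitor; untreated cells served as negative control. All wells then loaded with mitoxantrone 1 h, trypsinized, washed 3× PBS. Intracellular fluorescence read by flow cytometry at 633 nm excitation. At least 3 independent experiments, mean ± SD.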

The conditions of data set [3]: ref Anadon et al., 2008; cited from earlier work.
The subject of data set [4] is BCRP protein. The class given is in vivo. Particulars: metyrapone single oral 150 mg per chicken, 24 h. Summed up:
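Third-week-old chickens (6 per group), untreated or given a single oral CXR agonist dose of 150 mg per chicken, killed by CO2 24 h later. Tissues snap-frozen. Protein extracted with RIPA and quantified by BCA. Separated by 5–12% SDS-PAGE, blotted to PVDF. Probed with anti-BCRP 1:500 and anti-β-tubulin 1:5,000 overnight at 4°C. ECL detection; densitometry normalized to β-tubulin.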

For data set [5], the system named is CYP2H1 mRNA. Put plainly: RT-PCR analysis of CYP2H1 mRNA in chicken primary hepatocytes. The class given is cell-based. Conditions: 500 µM metyrapone 24 h. Summed up: (§1)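 Primary broiler-embryo hepatocytes grown to 70% confluency in 6-well plates. Transfected 24 h with CXR-targeting or scrambled control siRNA, then exposed to CXR agonist 24 h. Total RNA extracted with TRIzol and reverse-transcribed. Target mRNA quantified by SYBR Green real-time PCR against β-actin, 2^−ΔΔCt method. Three independent experiments, mean ± SD.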

Data set [6] concerns ABCG2 mRNA. The data set can be described thus: RT-PCR analysis of ABCG2 mRNA in chicken primary hepatocytes. The class given is cell-based. Particulars: hepatocytes transfected with siCXR, 500 µM metyrapone 24 h. Summed up: as §1
In data set [7] the test system is CYP2H1 mRNA. The data set can be described thus: RT-PCR analysis of CYP2H1 mRNA in tissues of chickens treated with metyrapone. In kind it is in vivo. Particulars: metyrapone single oral 150 mg per chicken, 24 h. In outline: (§2)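 Twelve third-week-old chickens of similar weight in two groups of 6: untreated, or a single oral CXR agonist dose of 150 mg per chicken. Killed by CO2 asphyxiation 24 h later. Tissues snap-frozen and stored −70°C. RNA extracted with TRIzol and reverse-transcribed. mRNA quantified by SYBR Green real-time PCR with β-actin reference, 2^−ΔΔCt. Mean ± SD.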

The test system of data set [8] is ABCG2 mRNA. Put plainly: RT-PCR analysis of ABCG2 mRNA in tissues of chickens treated with metyrapone. Conditions: metyrapone single oral 150 mg per chicken, 24 h. The class given is in vivo. Summed up: as §2
The test system of data set [9] is BCRP protein. The data set can be described thus: Western blot analysis of BCRP protein expression in chicken primary hepatocytes. The class given is cell-based. Summed up:
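Primary hepatocytes exposed 24 h to a range of CXR agonist concentrations, or siRNA-knocked-down first (CXR-targeting vs scrambled) and then agonist-treated 24 h. Lysed in RIPA, protein by BCA, separated on 5–12% SDS-PAGE, transferred to PVDF. Blocked with 5% milk 1 h. Probed overnight at 4°C with anti-BCRP 1:500 and anti-β-tubulin 1:5,000, then secondary 1:4,000 1 h at 37°C. ECL detection; densitometry normalized to β-tubulin.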
(In general: Immunoblotting shows a protein as a band on a membrane.)

Read-outs that look alike come from different tables or passages of the source.

For the compound `CS(=O)(=O)c1ccc([C@@H](O)[C@@H](CF)NC(=O)C(Cl)Cl)cc1` [Florfenicol, florfenicol], the “Transport by chicken BCRP” value with chicken BCRP is “actively transported”. For the same compound, in [1], the “Absorption upon coadministration of gefitinib (a BCRP inhibitor)” value was “more extensively absorbed”. In data set [2], this compound showed a Vd/F of 0.24 ± 0.05 L/kg and a half-life of 2.13 ± 0.45 h.
For the compound `COc1ccc2c3c([nH]c2c1)[C@H](CC(C)C)N1C(=O)[C@H](CCC(=O)OC(C)(C)C)NC(=O)[C@@H]1C3` [Ko143], the “Effect on metyrapone-induced mitoxantrone efflux activity” value with BCRP (cotreatment of Ko143 with 500 µM metyrapone) was “reversed”.
In the case of `CC1(C)S[C@@H]2[C@H](NC(=O)[C@H](N)c3ccccc3)C(=O)N2[C@H]1C(=O)O` [ampicillin], in the data set on chicken BCRP, the “Transport by chicken BCRP” value is listed as “actively transported”.
Turning to `CCN1CCN(c2cc3c(cc2F)c(=O)c(C(=O)O)cn3C2CC2)CC1` [enrofloxacin], the “Transport by chicken BCRP” value in the data set on chicken BCRP is reported as “actively transported”.
In the case of `CS(=O)(=O)c1ccc([C@@H](O)[C@H](N)CF)cc1` [florfenicol amine], the “Eliminated by renal excretion as metabolite florfenicol amine” value in [3] is 25%.
Regarding `CC(C)(C(=O)c1cccnc1)c1cccnc1` [metyrapone, Metyrapone], the “BCRP protein expression increase” value is given as 1.4 fold in the data set with BCRP protein [4] (duodenum), 1.3 fold with BCRP protein [4] (jejunum), 1.6 fold in the data set with BCRP protein [4] (kidney) and 1.6 fold in the data set on BCRP protein [4] (liver). For the same compound, the “Induction of CYP2H1 mRNA upon metyrapone treatment, CXR expression vector” value in the data set on CYP2H1 mRNA [5] (hepatocytes transfected with CXR expression vector) is recorded as 5.1 fold. Besides, the “Induction of CYP2H1 mRNA by metyrapone after knockdown of CXR” value in the data set with CYP2H1 mRNA [5] (hepatocytes transfected with siCXR) stood at 0.5 fold. Also, the “Induction of ABCG2 at the mRNA level by metyrapone after knockdown of CXR” value in the data set with ABCG2 mRNA [6] is recorded as 0.7 fold. Moreover, the “CYP2H1 mRNA expression increase” value in the data set on CYP2H1 mRNA [7] (duodenum) stood at 5.6 fold; with CYP2H1 mRNA [7] (jejunum), 1.7 fold; with CYP2H1 mRNA [7] (kidney), 8 fold; in the data set with CYP2H1 mRNA [7] (liver) it was 3.6 fold. Also, in the data set with CYP2H1 mRNA [7] (ileum), the “Effect on expression of CYP2H1” value is “did not influence”. Further, the “ABCG2 mRNA expression increase” value in the data set on ABCG2 mRNA [8] (duodenum) came to 1.8 fold; in the data set on ABCG2 mRNA [8] (jejunum), 1.6 fold; in the data set on ABCG2 mRNA [8] (kidney) it was 2.2 fold; in the data set with ABCG2 mRNA [8] (liver) it was 2.1 fold. Moreover, the “Effect on expression of ABCG2” value with ABCG2 mRNA [8] (ileum) is “did not influence”. Further, the “Induction of ABCG2 at the protein level by metyrapone after knockdown of CXR” value in the data set with BCRP protein [9] (hepatocytes transfected with siCXR, 500 µM metyrapone 24 h) was 0.7 fold. In addition, the “BCRP protein expression, fold vs negative control cells” value in the data set with BCRP protein [9] (increasing concentrations of metyrapone, 24 h, chicken primary hepatocytes) was “up to 2.8 fold”. Besides, in the data set on BCRP (500 µM metyrapone pretreatment 24 h, 5 µM mitoxantrone 1 h, P < 0.01), the “Intracellular mitoxantrone fluorescence lower than in untreated cells” value was 33%.
For `CC[C@H]1OC(=O)C[C@@H](O)[C@H](C)[C@@H](O[C@@H]2O[C@H](C)[C@@H](O)[C@H](N(C)C)[C@H]2O)[C@@H](CCN2C[C@H](C)C[C@H](C)C2)C[C@@H](C)C(=O)/C=C/C(C)=C/[C@@H]1CO[C@@H]1O[C@H](C)[C@@H](O)[C@@H](OC)[C@H]1OC` [tilmicosin], the “Transport by chicken BCRP” value in the data set with chicken BCRP is listed as “actively transported”.
